Laboratory results from ChEMBL document CHEMBL3091397, “Structural effects on persister control by brominated furanones” (Bioorg Med Chem Lett, 2013).
The source made the active and inactive calls. The rule behind the calls is not given here.

Experiments:
Vibrio harveyi [1] = assay: Toxicity in Vibrio harveyi ATCC BAA-1118 assessed as effect on cell viability after 1.5 hrs by bioluminescence assay; format: organism-based
How it was run: (§1)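 V. harveyi BB886 QS reporter was exposed to furanones at various concentrations in the bioluminescence assay. Viable cells were counted as CFU after treatment.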

Pseudomonas aeruginosa [2] = assay: Potentiation of ciprofloxacin-induced antibacterial activity against Pseudomonas aeruginosa PAO1 assessed as sensitive persister cells at 2 ug/mL after 3.5 hrs; format: functional
How it was run: (§2)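 Isolated PAO1 persisters were given furanone at 2 µg/mL for 2 h. A portion of each sample then received 200 µg/mL ciprofloxacin for 3.5 h. Surviving persisters were counted as CFU.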

Pseudomonas aeruginosa [3] = assay: Antibacterial activity against Pseudomonas aeruginosa PAO1 assessed as viability of persister cells at 2 ug/mL after 2 hrs; format: functional
How it was run: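 Persisters isolated from P. aeruginosa PAO1 per an earlier protocol, exposed to furanone for 2 h. Viability was counted as CFU by plating on LB agar immediately after treatment.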

Vibrio harveyi [4] = assay: Inhibition of AHL-mediated quorum sensing in Vibrio harveyi ATCC BAA-1118 after 1.5 hrs by bioluminescence assay
How it was run: (§3)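 V. harveyi BB886 reporter, which emits light in response to extracellular AHL, was incubated with or without furanone at various concentrations (Surette method, modified). Bioluminescence was normalized to viable CFU to give relative bioluminescence versus untreated.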

Pseudomonas aeruginosa [5] = assay: Antibacterial activity against Pseudomonas aeruginosa PAO1 assessed as viability of persister cells at 200 ug/mL after 3.5 hrs; format: functional, organism-based; how it was run: as §2
Pseudomonas aeruginosa [6] = assay: Antibacterial activity against Pseudomonas aeruginosa PAO1 assessed as viability of persister cells at 2 ug/mL after 2 hrs
Pseudomonas aeruginosa [7] = assay: Potentiation of ciprofloxacin-induced antibacterial activity against Pseudomonas aeruginosa PAO1 assessed as persister cells at 2 ug/mL after 3.5 hrs; format: functional, organism-based; how it was run: as §2
Vibrio harveyi [8] = assay: Inhibition of AHL-mediated quorum sensing in Vibrio harveyi ATCC BAA-1118 at 0.5 ug/mL after 1.5 hrs by bioluminescence assay relative to control; how it was run: as §3
Vibrio harveyi [9] = assay: Toxicity in Vibrio harveyi ATCC BAA-1118 assessed as effect on cell viability up to 60 ug/mL after 1.5 hrs by bioluminescence assay; format: organism-based; how it was run: as §1
Vibrio harveyi [10] = assay: Inhibition of AHL-mediated quorum sensing in Vibrio harveyi ATCC BAA-1118 up to 60 ug/mL after 1.5 hrs by bioluminescence assay; how it was run: as §3
Vibrio harveyi [11] = assay: Inhibition of AHL-mediated quorum sensing in Vibrio harveyi ATCC BAA-1118 at 30 ug/mL after 1.5 hrs by bioluminescence assay; how it was run: as §3
Vibrio harveyi [12] = assay: Toxicity in Vibrio harveyi ATCC BAA-1118 assessed as effect on cell viability at 30 ug/mL after 1.5 hrs by bioluminescence assay; format: organism-based; how it was run: as §1
Vibrio harveyi [13] = assay: Inhibition of AHL-mediated quorum sensing in Vibrio harveyi ATCC BAA-1118 at 10 ug/mL after 1.5 hrs by bioluminescence assay relative to control; how it was run: as §3
Vibrio harveyi [14] = assay: Toxicity in Vibrio harveyi ATCC BAA-1118 assessed as effect on cell viability up to 10 ug/mL after 1.5 hrs by bioluminescence assay; format: organism-based; how it was run: as §1

| inhibition (Vibrio harveyi [4]) | Structure (SMILES) | Activity (Vibrio harveyi [1]) | Activity (Pseudomonas aeruginosa [3]) | Activity (Pseudomonas aeruginosa [6]) | other results |
| --- | --- | --- | --- | --- | --- |
| inactive | CC1=C(Br)C(C(Br)Br)OC1=O (stereo unspecified) | Non-toxic | 64.6% |  | Activity (Pseudomonas aeruginosa [2]): 99.99% |
| Active | O=C1O/C(=C\Br)C(Br)=C1CBr | Non-toxic |  | Active |  |
| Dose-dependent effect | CC1=CC(=C(Br)Br)OC1=O |  | inactive |  | Activity (Pseudomonas aeruginosa [7]): Active; inhibition (Vibrio harveyi [11]): Active; Activity (Vibrio harveyi [12]): Toxic; inhibition (Vibrio harveyi [13]): 100%; Activity (Vibrio harveyi [14]): Non-toxic |

More lines, now with the values behind:

| Structure (SMILES) | inhibition (Vibrio harveyi [4]) | Activity (Vibrio harveyi [1]) | Activity (Pseudomonas aeruginosa [3]) | Activity (Pseudomonas aeruginosa [6]) | other results |
| --- | --- | --- | --- | --- | --- |
| O=C(O)c1cn(C2CC2)c2cc(N3CCNCC3)c(F)cc2c1=O |  |  |  |  | Activity (Pseudomonas aeruginosa [5]): inactive |
| CC1=C(Br)C(Br)(C(Br)Br)OC1=O (stereo unspecified) | inactive | Non-toxic |  | Active |  |
| O=C1OC(=C(Br)Br)C=C1CBr |  | Non-toxic | inactive |  | Activity (Pseudomonas aeruginosa [7]): Active; inhibition (Vibrio harveyi [8]): 91.2% |
| O=C1OC(=C(Br)Br)C=C1C(Br)Br |  | Non-toxic |  | Active | inhibition (Vibrio harveyi [8]): 55.9% |
| COC1=CC(=O)OC1 |  |  |  | inactive | Activity (Vibrio harveyi [9]): Non-toxic; inhibition (Vibrio harveyi [10]): inactive |
| CC1=CC(=O)OC1=O | inactive | Non-toxic |  | inactive |  |
